Screens deposited in PubChem BioAssay by several laboratories.
A selection: hits, their analogues and other compounds. The true share with any hit is near 2%.
TRPML3 agonist – activates the human TRPML3 channel | 220,000 tested, 0.29% active | activation, % at 3 µM | HEK293 TRPML3-YFP, Fluo-8 calcium fluorescence; 100% = the carbachol control signal | Q8TDD5 | AID 1448;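 active = activation above its plate's cutoff, the mean activation of the plate's test wells plus 3 SD, cut at about 12% in these data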;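 note: 0% = DMSO only wells and 100% = carbachol wells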
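Material: HEK293 cells stably carrying human TRPML3-YFP; compound dosing: single dose, 3 µM final nominal compound, 0.3% DMSO final; incubation: 1-h 37 °C dye load, 5-s basal, 120-s post-compound reads; technique: Fluo-8 intracellular calcium fluorescence, excitation 470-495 nm, emission 515-575 nm; read-out basis: percent activation from peak-to-basal fluorescence ratio, scaled between DMSO and carbachol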
TRPN1 ag – zebrafish TRPN1 (NompC) channel agonism; 220,000 tested, 0.18% active; HEK293 zebrafish TRPN1-YFP, Fluo-8 calcium fluorescence; 100% = response to 87 µM carbachol; activation, % at 3 µM;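 active = activation above its plate's cutoff, the mean activation of test wells on that plate plus 3 SD, cut at about 19% in these data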;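 note: 0% = DMSO alone and 100% = 87 µM carbachol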
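Assay system: Zebrafish TRPN1-YFP in HEK293 cells | Incubation: Dye loading 1 h at 37 °C, then 30 min room temperature | Measured by: Kinetic Fluo-8 fluorescence, ex 470-495, em 515-575 nm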
CRFR2-BP ag – agonists of human CRF-binding protein/CRF-R2 receptor complex. 350,000 tested, 0.46% active. HEK293 CRF-R2/CRF-BP, calcium dye fluorescence (FLIPR); percent of saturating CRF peptide response. activation, % at 13.2 µM;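 active = activation of at least 50%, plus an integration ratio under a set limit after plate pattern correction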;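 note: plate controls were neutral control wells without compound for no effect and CRF at EC100 for full effect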
CRFBP-R2 block – blocks CRF-induced signaling of the CRF-BP/CRF-R2 complex; 350,000 tested, 0.59% active; HEK293 CRF-R2/CRF-BP, CRF-induced calcium fluorescence; inhibition, % at 11.8 µM;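 active = inhibition of the ligand-induced calcium signal above about 50% at the single tested concentration, limit read from the data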
GPR7 antag – blocks human GPR7 receptor signaling; P48145; GPR7-expressing cells, fluorescence antagonist assay; inhibition, % at 4.4 µM; 290,000 tested, 1.1% active; AID 1861; in the data active = inhibition above about 16%, passing the limit was not always enough;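 note: cells stimulated with the agonist NPW; 0% = agonist with vehicle and 100% = vehicle without agonist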
Target sequence (P48145 whole entry, looked up): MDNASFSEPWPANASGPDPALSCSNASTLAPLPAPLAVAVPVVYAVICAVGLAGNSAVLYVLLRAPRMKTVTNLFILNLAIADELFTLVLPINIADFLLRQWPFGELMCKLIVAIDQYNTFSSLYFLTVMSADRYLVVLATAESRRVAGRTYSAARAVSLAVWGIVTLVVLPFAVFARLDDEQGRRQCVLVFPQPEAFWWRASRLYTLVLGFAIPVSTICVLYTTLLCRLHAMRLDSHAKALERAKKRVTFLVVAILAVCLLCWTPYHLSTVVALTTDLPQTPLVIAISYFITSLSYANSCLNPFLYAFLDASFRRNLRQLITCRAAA
GPR7 antag conf – human GPR7 antagonism, confirmation assay; shares compounds with GPR7 antag; GPR7-expressing cells, calcium fluorescence antagonist mode; inhibition, % at 4.4 µM; 2,400 tested, 52% active; AID 1952; in the data active = inhibition above about 24%;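 note: stimulated with the GPR7 agonist NPW; 0% = agonist plus vehicle and 100% = vehicle alone without agonist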
MCHR1 antagonist – antagonizes human MCHR1, a GPR7 antagonist counter-screen; inhibition, % at 4.4 µM; shares compounds with GPR7 antag; MCHR1-expressing cells, fluorescence antagonist assay; 2,400 tested, 62% active; AID 2148; in the data active = inhibition above about 22%;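 note: 0% = vehicle with agonist and 100% = vehicle without agonist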
* hit, by the source's call; / = no result shown.

SMILES | TRPML3 agonist | TRPN1 ag | CRFR2-BP ag | CRFBP-R2 block | GPR7 antag | GPR7 antag conf | MCHR1 antagonist
Cc1ccc(SCC(=O)Nc2ccc(N3CCN(C)CC3)c(F)c2)c(C)c1 | 0 | -1 | -1 | -1 | 38* | 3 | 10
CN(CC(=O)Nc1ccccc1C(F)(F)F)CC(=O)N1CCCCCC1 | / | / | 0 | 9 | / | / | /
COc1cccc(CN2CCN(Cc3cc4ccccc4[nH]3)CC2CCO)c1 (configuration not stated) | 11 | 28* | 57* | -27 | 67* | 79* | 81*
CCN(CC)C(=O)[C@H]1CC(CC(=O)NC(C)(C)C)C(=O)N2CCc3c([nH]c4ccc(OC)cc34)[C@]12C (some centres not stated) | / | / | -3 | 1 | / | / | /
Fc1ccc(Cn2nnnc2C(c2ccc(Cl)cc2)N2CCSCC2)cc1 (configuration not stated) | 1 | 1 | 1 | 14 | 34* | 40* | 27*
CN(Cc1ccccc1)C1=CC(=[N+]2CCCC2)CC(C)(C)C1 | -1 | 2 | 0 | -4 | 29* | 49* | 38*
Cc1ccc(C)c(SCC(=O)N(C)CC(=O)Nc2ccc(N3CCOCC3)cc2)c1 | / | / | -2 | 1 | / | / | /
CC(=O)Nc1ccc(NC(=O)Cn2cnc(S(=O)(=O)N3CCOCC3)c2)cc1 | / | / | 7 | 5 | -2 | / | /
Cc1cccc(N2CCN(C(=O)c3ccc(CS(=O)Cc4cccc(Cl)c4)o3)CC2)c1C (configuration not stated) | / | / | -1 | 3 | 42* | 11 | 31*
Cc1ccc(C)c(CN2CCC(CNC(=O)Nc3ccc(F)c(Cl)c3)CC2)c1 | / | / | 5 | -12 | 38* | 40* | 68*
COc1ccc(-n2c(=S)[nH]c3cc(C(=O)Nc4ccccc4OC)ccc3c2=O)c(OC)c1 | / | / | -1 | -4 | 31* | 24* | 46*
COc1ccc(Cc2nc3ccc(C(=O)NCCc4ccccn4)cc3o2)cc1OC | / | / | 1 | -8 | 22* | 1 | 14
N/C(=N\OC(=O)CCCc1ccccc1)c1ccccc1Cl | / | / | 0 | -4 | 0 | / | /
CCN(CC)CCN1C(=O)/C(=C\c2ccc(Cl)c([N+](=O)[O-])c2)SC1=Nc1ccc(OC)cc1 | / | / | 0 | -7 | 46* | 75* | 60*
COc1ccccc1-c1cc(-c2ccc(O)cc2)nc(N)c1C#N | / | / | 1 | 4 | 37* | 11 | 17
CNCC(O)Cn1c(C(F)(F)F)nc2ccccc21 (configuration not stated) | 0 | 1 | -1 | -14 | 31* | -6 | 19
CN(C)Cc1ccc(CNC(=O)COc2ccc3ccccc3c2)cc1 | / | / | 0 | -4 | -2 | / | /
O=S(=O)(c1ccc2c(c1)C(O)c1ccccc1CC2)C(F)(F)F (configuration not stated) | / | / | 3 | -6 | / | / | /
Cc1cc(C)cc(NC(=O)C(=O)NCCCN2CCCC2=O)c1 | / | / | 0 | -5 | / | / | /
NCCSc1c(-c2ccccc2)[nH]c2ccccc12 | 1 | 0 | -3 | -6 | 21* | 19 | 23*
O=C(Nc1ccccc1)Nc1ccc2nnsc2c1 | 8 | 18 | 11 | 13 | 33* | 28* | 62*
Fc1ccc(-c2cc(C(F)(F)C(F)F)[nH]n2)cc1 | 10 | 13 | 78* | -86 | 42* | 64* | 63*
Cc1ccsc1C(=O)OCC(=O)Nc1ccc(Cl)cn1 | / | / | 0 | -9 | / | / | /
COc1cccc(NC(=S)N2CCC(c3ccc(C)cc3)C2)c1 (configuration not stated) | / | / | -4 | 19 | -3 | / | /
O=C(c1cc2sccc2n1Cc1ccc(F)cc1)N1CCN(c2nc3ccccc3s2)CC1 | 0 | 2 | 0 | 0 | 32* | 28* | 38*
SMILES | TRPML3 agonist | TRPN1 ag | CRFR2-BP ag | CRFBP-R2 block | GPR7 antag | GPR7 antag conf | MCHR1 antagonist
O=C(Nc1ccon1)Nc1ccc(F)cc1F | / | / | 2 | 3 | 4 | / | /
CCOc1ccc(NC(=O)CN2C(=O)NC(C)(c3ccc(OC(F)F)cc3)C2=O)cc1 (configuration not stated) | / | / | 74* | -72 | 75* | 81* | 74*
CCc1cccc(C)c1NC(=O)CCNC(=O)c1cccc(C)c1 | / | / | 0 | 6 | -10 | / | /
CC(C)CN1C(=O)c2ccc(C(=O)Nc3ccc(OCC(=O)O)cc3)cc2C1=O | / | / | -1 | 12 | -8 | / | /
O=C(COC(=O)C1CC2C=CC1C2)NCCc1ccccc1 (configuration not stated) | 0 | 0 | 2 | -17 | 25* | 12 | 1
COc1ccc(CCNC(=O)COc2cc(C)cc3oc(=O)cc(C)c23)cc1 | / | / | -1 | 2 | 26* | 5 | 19
Cc1ccc(NS(=O)(=O)c2ccccc2)c([N+](=O)[O-])c1 | / | / | -3 | 28 | / | / | /
CC(C)C(c1nnnn1Cc1cccs1)N1CCN(C2CCCC2)CC1 (configuration not stated) | -1 | 1 | 0 | -2 | 34* | 17 | 14
COc1ccc(-c2nnc(SC(C)C(=O)NCc3ccc4c(c3)OCO4)n2Cc2ccco2)cc1 (configuration not stated) | -1 | -2 | -1 | 15 | 48* | 39* | 23*
COc1ccc(Cl)cc1NC(=O)C/C(C)=N/NC(=O)c1ccccc1[N+](=O)[O-] | / | / | -2 | -6 | -1 | / | /
COc1ccc(C(=O)NCc2nnc(SCC(=O)NCCc3ccccc3)o2)cc1 | / | / | -1 | 32 | 24* | -15 | 8
COc1ccc(C)c2sc(N(CCN(C)C)C(=O)/C=C/c3cccs3)nc12 | / | / | 4 | 2 | 29* | 38* | 38*
O=c1/c(=C/c2ccccn2)sc2nc3ccccc3n12 | 1 | 0 | 5 | -12 | 4 | / | /
COc1ccccc1N1CCN(C(=O)/C=C/c2cccc([N+](=O)[O-])c2)CC1 | -1 | -2 | -2 | 4 | 32* | 16 | 33*
CC(=O)c1ccc(N2CCN(C3CCC(C(C)(C)C)CC3)CC2)cc1 (configuration not stated) | / | / | -1 | 3 | -11 | / | /
COC(=O)c1ccc(Cn2nnc3c(=O)[nH]c(C4CCCN(S(=O)(=O)c5cccc(Cl)c5)C4)nc32)cc1 (configuration not stated) | / | / | 4 | -3 | -15 | / | /
CCCCN1CCNC[C@@H]1c1ccccc1 | / | / | -1 | 0 | / | / | /
Cn1c(Cc2cccc3ccccc23)nnc1SCc1ccc([N+](=O)[O-])cc1 | 0 | 0 | 1 | 6 | 29* | 1 | 15
COc1ccc(C(=O)OCC(O)COC(=O)c2ccc(OC)cc2)cc1 | / | / | 12 | -27 | / | / | /
COc1ccccc1NC(=O)c1nc(S(=O)(=O)Cc2ccccc2)ncc1Cl | / | / | 0 | 51* | 32* | 41* | 30*
COc1ccc(N=C2SCC(c3ccc(C)cc3)=NN2CCO)cc1 | 0 | -2 | 0 | 5 | 17 | / | /
